Calls of active or inactive are those of the source. The calls are words filed in the database; no cut-off is given here.
How the values were obtained:
Colletotrichum acutatum [1] = test: Antifungal activity against Colletotrichum acutatum assessed as inhibition of microcyclic conidiation at 25 degC measured after 4 to 24 hr; type: functional
Method in brief: (§1)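 C. acutatum CECT 20240 conidia (PDA, 25 °C, continuous light, 7 days) as a 100 µL droplet of 5 × 10^5 conidia mL-1 on Parafilm-covered slides in sealed Petri dishes. Volatile applied to filter paper in the vapour phase at ≥4 doses, 0.13–1351.35 µL L-1, with water control. Incubated at 25 °C and scored microscopically at 4 and 24 h. Five dishes per dose, experiment run twice.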

Colletotrichum acutatum [2] = test: Antifungal activity against Colletotrichum acutatum assessed as inhibition of mycelial growth at 25 degC measured after 8 days; type: functional
Method in brief: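 A 5 mm PDA mycelial disc was placed in a sealed 74 mL dish holding 20 mL PDA. Volatile on filter paper under the lid at ≥6 doses, 33.78–1351.35 µL L-1, with extra doses for some compounds; water control. Colony diameter read after 8 days at 25 °C; five dishes per dose, run twice. MID, ID95 and ID50 from probit regression on log dose.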

Colletotrichum acutatum [3] = test: Antifungal activity against Colletotrichum acutatum assessed as inhibition of appressorium formation at 25 degC measured after 4 to 24 hr; type: functional; method in brief: as §1
Colletotrichum acutatum [4] = test: Antifungal activity against Colletotrichum acutatum assessed as inhibition of appressorium pigmentation at 25 degC measured after 4 to 24 hr; type: functional; method in brief: as §1
Colletotrichum acutatum [5] = test: Antifungal activity against Colletotrichum acutatum assessed as inhibition of germination at 25 degC measured after 4 to 24 hr; type: functional; method in brief: as §1
Colletotrichum acutatum [6] = test: Antifungal activity against Colletotrichum acutatum assessed as inhibition of pore appressorial formation at 25 degC measured after 4 to 24 hr; type: functional; method in brief: as §1
Colletotrichum acutatum [7] = test: Antifungal activity against Colletotrichum acutatum assessed as disruption of plasma membrane at 33.78 ul/L by transmission electrol microscopy; type: functional, organism-based
Colletotrichum acutatum [8] = test: Antifungal activity against Colletotrichum acutatum inoculated in strawberry fruits assessed as fruit damaging at 5 ul/L measured after 7 days; type: functional, organism-based
Method in brief: (§2)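 Strawberry fruits (cv. Camarosa) at commercial maturity inoculated with 10^6 conidia mL-1. Filter paper carrying 4, 5, 10, 20 or 50 µL L-1 volatile placed next to the fruit; inoculated untreated fruit as control. Kept at 25 °C under continuous light; damage rated at 7 days (0 = intact, 1 = covered with mycelia). Eight replicates, mean ± SE.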

Colletotrichum acutatum [9] = test: Antifungal activity against Colletotrichum acutatum inoculated in strawberry fruits assessed as fruit damaging at >=20 ul/L measured after 7 days; type: functional; method in brief: as §2
Colletotrichum acutatum [10] = test: Antifungal activity against Colletotrichum acutatum assessed as high disorganization of cell components at 33.78 ul/L by transmission electrol microscopy; type: functional, organism-based
Colletotrichum acutatum [11] = test: Antifungal activity against Colletotrichum acutatum inoculated in strawberry fruits assessed as fruit damaging at 10 ul/L measured after 7 days; type: functional; method in brief: as §2
Colletotrichum acutatum [12] = test: Antifungal activity against Colletotrichum acutatum inoculated in strawberry fruits assessed as fruit damaging at 4 ul/L measured after 7 days; type: functional, organism-based; method in brief: as §2
Colletotrichum acutatum [13] = test: Antifungal activity against Colletotrichum acutatum assessed as disruption of cell wall at 33.78 ul/L by transmission electrol microscopy; type: functional, organism-based

Structure (SMILES) | MID (Colletotrichum acutatum [1]) | ID50 (Colletotrichum acutatum [2]) | ID95 (Colletotrichum acutatum [2]) | MID (Colletotrichum acutatum [2]) | MID (Colletotrichum acutatum [3]) | MID (Colletotrichum acutatum [4]) | MID (Colletotrichum acutatum [5]) | MID (Colletotrichum acutatum [6]) | Activity (Colletotrichum acutatum [7]) | Activity (Colletotrichum acutatum [8]) | Activity (Colletotrichum acutatum [9]) | Activity (Colletotrichum acutatum [10]) | Activity (Colletotrichum acutatum [11]) | Activity (Colletotrichum acutatum [12]) | Activity (Colletotrichum acutatum [13])
CC/C=C\CCOC(C)=O [(Z)-hex-3-en-1-yl acetate] | 337.84 uL/L | 503.11 uL/L | 2063.11 uL/L | 2476.35 uL/L | 337.84 uL/L | 135.13 uL/L | 337.84 uL/L | 135.13 uL/L |  |  |  |  |  |  | 
CCC/C=C/COC(C)=O | 337.84 uL/L | 221.62 uL/L | 584.86 uL/L | 651.35 uL/L | 337.84 uL/L | 135.13 uL/L | 337.84 uL/L | 135.13 uL/L |  |  |  |  |  |  | 
CCC/C=C/C=O | 6.76 uL/L | 26.89 uL/L | 32.97 uL/L | 33.65 uL/L | 6.76 uL/L | 1.35 uL/L | 6.76 uL/L | 1.35 uL/L | Active | inactive | 100% | Active | 87.5% | inactive | Active
CC/C=C\CCO [CIS-3-HEXENOL] | 337.84 uL/L | 230.14 uL/L | 595 uL/L | 640.54 uL/L | 337.84 uL/L | 135.13 uL/L | 337.84 uL/L | 135.13 uL/L |  |  |  |  |  |  | 
CCCCCCO [1-HEXANOL] | 337.84 uL/L | 151.35 uL/L | 255.14 uL/L | 270.27 uL/L | 337.84 uL/L | 33.78 uL/L | 337.84 uL/L | 33.78 uL/L |  |  |  |  |  |  | 
CCCCCC=O [HEXANAL] | 33.78 uL/L | 151.35 uL/L | 256.49 uL/L | 272.16 uL/L | 33.78 uL/L | 6.76 uL/L | 33.78 uL/L | 6.76 uL/L |  |  |  |  |  |  | 
CCCCCCOC(C)=O [HEXYL ACETATE] | 1351.35 uL/L | 718.65 uL/L | 5100.41 uL/L | 6441.89 uL/L | 1351.35 uL/L | 337.84 uL/L | 1351.35 uL/L | 337.84 uL/L |  |  |  |  |  |  | 
CCC/C=C/CO | 135.13 uL/L | 151.76 uL/L | 253.78 uL/L | 268.92 uL/L | 33.78 uL/L | 33.78 uL/L | 135.13 uL/L | 33.78 uL/L |  |  |  |  |  |  | 

Reference: ChEMBL document CHEMBL3045505, “Antifungal activity of strawberry fruit volatile compounds against Colletotrichum acutatum” (2007)
